Drawing on ChEMBL document CHEMBL4330096, “Discovery of potent and selective 5-azaindazole inhibitors of leucine-rich repeat kinase 2 (LRRK2) - Part 1” (Bioorg Med Chem Lett, 2019), this text covers metabolised and inhibition for six compounds.

The structures appear in SMILES notation.

Data set [1] in a line: Stability in mouse liver microsomes assessed as compound turnover rate measured after 30 mins. To be noted: read-out: Drug metabolism. The data set is classed as ADME, Microsome. In a few lines:
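In vitro incubation of compound with liver microsomes: human (HLM) for 40 min, mouse (MLM) for 30 min. Reported as % turnover of parent compound.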
(Liver microsomes are vesicles of endoplasmic reticulum, rich in cytochrome P450 enzymes.)

Data set [2] deals with T1, Serine/threonine-protein kinase Chk1 (Homo sapiens) (UniProt O14757).
T1 sequence (whole entry): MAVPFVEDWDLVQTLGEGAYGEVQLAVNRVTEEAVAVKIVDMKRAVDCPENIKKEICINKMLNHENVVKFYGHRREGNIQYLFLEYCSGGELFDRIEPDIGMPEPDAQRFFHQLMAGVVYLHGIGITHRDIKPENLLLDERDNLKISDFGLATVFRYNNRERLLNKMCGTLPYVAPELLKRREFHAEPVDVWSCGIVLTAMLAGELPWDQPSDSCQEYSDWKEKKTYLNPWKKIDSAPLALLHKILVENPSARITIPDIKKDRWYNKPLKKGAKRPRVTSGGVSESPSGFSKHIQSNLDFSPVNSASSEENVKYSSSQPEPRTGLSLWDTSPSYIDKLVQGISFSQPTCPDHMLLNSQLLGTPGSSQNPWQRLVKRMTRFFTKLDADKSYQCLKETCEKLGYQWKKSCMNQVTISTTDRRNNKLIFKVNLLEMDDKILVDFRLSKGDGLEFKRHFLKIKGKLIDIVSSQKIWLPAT
The data set can be described thus: Inhibition of CHK1 (unknown origin) at 10 uM relative to control. In a few lines:
(§1)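 Single-point screen of each compound against a panel of 59 protein kinases, at 1 or 10 μM. The panel data are also summarised as a rescaled geometric mean selectivity score.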

The target in data set [3] is Casein kinase 2 (Homo sapiens) (UniProt P67870+P68400+P19784+Q8NEV1). Briefly: Inhibition of CK2 (unknown origin) at 10 uM relative to control. Type of data set: protein assay. In a few lines: as §1
Data set [4] has as its target Tyrosine-protein kinase CSK (Homo sapiens) (UniProt P41240). Briefly: Inhibition of CSK (unknown origin) at 10 uM relative to control. In a few lines: as §1
The target of data set [5] is T2, Eukaryotic elongation factor 2 kinase (Homo sapiens) (UniProt O00418).
T2 sequence (whole entry): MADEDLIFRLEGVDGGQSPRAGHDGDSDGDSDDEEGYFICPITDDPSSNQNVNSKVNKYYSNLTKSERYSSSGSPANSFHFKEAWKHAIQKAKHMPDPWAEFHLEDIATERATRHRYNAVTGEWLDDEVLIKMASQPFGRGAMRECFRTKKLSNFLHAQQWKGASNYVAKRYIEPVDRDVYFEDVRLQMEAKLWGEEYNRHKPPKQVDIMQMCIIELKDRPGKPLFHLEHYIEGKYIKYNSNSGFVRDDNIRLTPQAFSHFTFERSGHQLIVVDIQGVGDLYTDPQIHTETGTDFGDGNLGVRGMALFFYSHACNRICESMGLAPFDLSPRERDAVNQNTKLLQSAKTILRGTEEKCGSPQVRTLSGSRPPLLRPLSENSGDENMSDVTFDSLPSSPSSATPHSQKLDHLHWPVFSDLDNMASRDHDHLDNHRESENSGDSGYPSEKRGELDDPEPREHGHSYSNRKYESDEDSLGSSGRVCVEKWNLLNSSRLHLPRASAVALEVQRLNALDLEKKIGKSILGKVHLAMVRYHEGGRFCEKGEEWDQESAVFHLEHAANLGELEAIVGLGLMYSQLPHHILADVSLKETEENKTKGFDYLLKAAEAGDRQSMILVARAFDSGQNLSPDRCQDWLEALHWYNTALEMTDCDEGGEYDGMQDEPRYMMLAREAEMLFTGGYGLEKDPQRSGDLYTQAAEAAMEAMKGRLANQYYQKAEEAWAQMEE
Briefly: Inhibition of EF2K (unknown origin) at 10 uM relative to control. Put shortly: as §1

Data set [6] deals with Mitogen-activated protein kinase 3 (Homo sapiens) (UniProt P27361). Briefly: Inhibition of ERK1 (unknown origin) at 10 uM relative to control. Put shortly:
as §1

For data set [7], the target named is Insulin-like growth factor 1 receptor (Homo sapiens) (UniProt P08069). Briefly: Inhibition of IGF1R (unknown origin) at 10 uM relative to control. Put shortly:
as §1

In data set [8] the target is Dual specificity mitogen-activated protein kinase kinase 1 (Homo sapiens) (UniProt Q02750). Briefly: Inhibition of MKK1 (unknown origin) at 10 uM relative to control. In a few lines:
(§2)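 Single-concentration screen of each compound against a 59-protein-kinase panel, run at 10 µM or 1 µM. Activity relative to control is shown as a heat map across the panel.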

In data set [9] the target is Serine/threonine-protein kinase Nek6 (Homo sapiens) (UniProt Q9HC98). The data set can be described thus: Inhibition of NEK6 (unknown origin) at 10 uM relative to control. In a few lines: as §2
Chain of Serine/threonine-protein kinase Nek6 (Homo sapiens) (Q9HC98 whole entry): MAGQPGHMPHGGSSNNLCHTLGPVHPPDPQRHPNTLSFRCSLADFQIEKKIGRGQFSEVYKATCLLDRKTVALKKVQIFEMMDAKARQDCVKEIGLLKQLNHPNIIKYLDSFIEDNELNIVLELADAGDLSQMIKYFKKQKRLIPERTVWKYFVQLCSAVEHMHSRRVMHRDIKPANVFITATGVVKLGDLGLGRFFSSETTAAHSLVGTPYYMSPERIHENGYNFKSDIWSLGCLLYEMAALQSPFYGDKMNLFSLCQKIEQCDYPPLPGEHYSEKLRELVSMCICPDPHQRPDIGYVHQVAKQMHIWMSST
Data set [10] concerns the target Serine/threonine-protein kinase PAK 4 (Homo sapiens) (UniProt O96013). Briefly: Inhibition of PAK4 (unknown origin) at 10 uM relative to control. Put shortly: as §2
Data set [11] has as its target Serine/threonine-protein kinase pim-1 (Homo sapiens) (UniProt P11309). The data set can be described thus: Inhibition of PIM1 (unknown origin) at 10 uM relative to control. Put shortly: as §2
Data set [12] addresses Serine/threonine-protein kinase PLK1 (Homo sapiens) (UniProt P53350). Briefly: Inhibition of PLK1 (unknown origin) at 10 uM relative to control. In a few lines:
as §2

Data set [13] addresses T3, MAP kinase-activated protein kinase 5 (Homo sapiens) (UniProt Q8IW41).
T3 sequence (whole entry): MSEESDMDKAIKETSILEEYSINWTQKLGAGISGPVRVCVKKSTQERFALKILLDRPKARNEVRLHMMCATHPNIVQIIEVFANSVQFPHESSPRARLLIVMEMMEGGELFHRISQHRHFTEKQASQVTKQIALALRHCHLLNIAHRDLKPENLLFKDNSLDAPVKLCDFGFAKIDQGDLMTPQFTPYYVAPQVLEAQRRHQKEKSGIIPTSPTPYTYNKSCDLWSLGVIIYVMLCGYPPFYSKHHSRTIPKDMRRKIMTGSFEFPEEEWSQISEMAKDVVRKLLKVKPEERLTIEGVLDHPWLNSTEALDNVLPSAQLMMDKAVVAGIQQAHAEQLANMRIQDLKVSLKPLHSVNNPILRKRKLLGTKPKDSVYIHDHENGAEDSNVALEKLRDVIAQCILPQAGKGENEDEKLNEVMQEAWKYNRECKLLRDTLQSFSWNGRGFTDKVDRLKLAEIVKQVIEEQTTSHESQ
Briefly: Inhibition of PRAK (unknown origin) at 10 uM relative to control. Put shortly:
as §2

The target of data set [14] is Serine/threonine-protein kinase N2 (Homo sapiens) (UniProt Q16513). The data set can be described thus: Inhibition of PRK2 (unknown origin) at 10 uM relative to control. Put shortly:
as §2

Data set [15] has as its target Rho-associated protein kinase 2 (Homo sapiens) (UniProt O75116). The data set can be described thus: Inhibition of ROCK2 (unknown origin) at 10 uM relative to control. In a few lines: as §2
Data set [16] has as its target Proto-oncogene tyrosine-protein kinase Src (Homo sapiens) (UniProt P12931). The data set can be described thus: Inhibition of Src (unknown origin) at 10 uM relative to control. Put shortly: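 Single-concentration screen across a panel of 59 protein kinases, with each compound tested at one fixed concentration. The read-out is residual kinase activity relative to control. Panel results are also condensed into a rescaled geometric mean (RGM) selectivity score.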

Chain of Serine/threonine-protein kinase PAK 4 (Homo sapiens) (O96013 whole entry, looked up): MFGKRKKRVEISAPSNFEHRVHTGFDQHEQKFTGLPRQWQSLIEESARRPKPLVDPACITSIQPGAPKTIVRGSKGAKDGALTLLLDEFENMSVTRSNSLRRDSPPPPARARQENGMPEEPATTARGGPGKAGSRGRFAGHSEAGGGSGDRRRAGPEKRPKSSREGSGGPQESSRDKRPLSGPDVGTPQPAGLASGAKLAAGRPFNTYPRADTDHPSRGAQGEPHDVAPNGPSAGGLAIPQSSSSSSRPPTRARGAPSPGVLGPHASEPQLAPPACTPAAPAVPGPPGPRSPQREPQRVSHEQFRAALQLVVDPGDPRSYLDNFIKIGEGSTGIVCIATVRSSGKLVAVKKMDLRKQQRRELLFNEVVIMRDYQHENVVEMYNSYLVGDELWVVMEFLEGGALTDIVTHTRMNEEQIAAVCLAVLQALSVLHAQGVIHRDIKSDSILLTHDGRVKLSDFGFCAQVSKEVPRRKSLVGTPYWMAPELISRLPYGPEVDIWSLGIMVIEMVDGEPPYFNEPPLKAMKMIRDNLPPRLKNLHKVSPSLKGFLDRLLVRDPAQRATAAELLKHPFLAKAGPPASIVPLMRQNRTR
Chain of Serine/threonine-protein kinase PLK1 (Homo sapiens) (P53350 whole entry): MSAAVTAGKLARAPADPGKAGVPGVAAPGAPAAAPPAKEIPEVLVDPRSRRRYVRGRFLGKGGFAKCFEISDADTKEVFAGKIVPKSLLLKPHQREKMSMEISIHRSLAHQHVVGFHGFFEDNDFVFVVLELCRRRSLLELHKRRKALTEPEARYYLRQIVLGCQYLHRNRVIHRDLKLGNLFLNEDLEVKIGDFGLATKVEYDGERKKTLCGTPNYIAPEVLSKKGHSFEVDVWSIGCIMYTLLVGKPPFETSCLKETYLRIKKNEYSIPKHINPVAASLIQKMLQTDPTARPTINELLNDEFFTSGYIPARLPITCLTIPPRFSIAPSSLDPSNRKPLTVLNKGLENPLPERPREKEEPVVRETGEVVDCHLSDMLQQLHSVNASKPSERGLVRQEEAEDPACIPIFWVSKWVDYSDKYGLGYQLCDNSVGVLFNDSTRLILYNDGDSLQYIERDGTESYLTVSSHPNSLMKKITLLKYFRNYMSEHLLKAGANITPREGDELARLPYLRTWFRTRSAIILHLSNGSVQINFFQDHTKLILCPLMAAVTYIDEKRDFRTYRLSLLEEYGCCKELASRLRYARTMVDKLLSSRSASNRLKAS
Chain of Rho-associated protein kinase 2 (Homo sapiens) (O75116 whole entry, looked up): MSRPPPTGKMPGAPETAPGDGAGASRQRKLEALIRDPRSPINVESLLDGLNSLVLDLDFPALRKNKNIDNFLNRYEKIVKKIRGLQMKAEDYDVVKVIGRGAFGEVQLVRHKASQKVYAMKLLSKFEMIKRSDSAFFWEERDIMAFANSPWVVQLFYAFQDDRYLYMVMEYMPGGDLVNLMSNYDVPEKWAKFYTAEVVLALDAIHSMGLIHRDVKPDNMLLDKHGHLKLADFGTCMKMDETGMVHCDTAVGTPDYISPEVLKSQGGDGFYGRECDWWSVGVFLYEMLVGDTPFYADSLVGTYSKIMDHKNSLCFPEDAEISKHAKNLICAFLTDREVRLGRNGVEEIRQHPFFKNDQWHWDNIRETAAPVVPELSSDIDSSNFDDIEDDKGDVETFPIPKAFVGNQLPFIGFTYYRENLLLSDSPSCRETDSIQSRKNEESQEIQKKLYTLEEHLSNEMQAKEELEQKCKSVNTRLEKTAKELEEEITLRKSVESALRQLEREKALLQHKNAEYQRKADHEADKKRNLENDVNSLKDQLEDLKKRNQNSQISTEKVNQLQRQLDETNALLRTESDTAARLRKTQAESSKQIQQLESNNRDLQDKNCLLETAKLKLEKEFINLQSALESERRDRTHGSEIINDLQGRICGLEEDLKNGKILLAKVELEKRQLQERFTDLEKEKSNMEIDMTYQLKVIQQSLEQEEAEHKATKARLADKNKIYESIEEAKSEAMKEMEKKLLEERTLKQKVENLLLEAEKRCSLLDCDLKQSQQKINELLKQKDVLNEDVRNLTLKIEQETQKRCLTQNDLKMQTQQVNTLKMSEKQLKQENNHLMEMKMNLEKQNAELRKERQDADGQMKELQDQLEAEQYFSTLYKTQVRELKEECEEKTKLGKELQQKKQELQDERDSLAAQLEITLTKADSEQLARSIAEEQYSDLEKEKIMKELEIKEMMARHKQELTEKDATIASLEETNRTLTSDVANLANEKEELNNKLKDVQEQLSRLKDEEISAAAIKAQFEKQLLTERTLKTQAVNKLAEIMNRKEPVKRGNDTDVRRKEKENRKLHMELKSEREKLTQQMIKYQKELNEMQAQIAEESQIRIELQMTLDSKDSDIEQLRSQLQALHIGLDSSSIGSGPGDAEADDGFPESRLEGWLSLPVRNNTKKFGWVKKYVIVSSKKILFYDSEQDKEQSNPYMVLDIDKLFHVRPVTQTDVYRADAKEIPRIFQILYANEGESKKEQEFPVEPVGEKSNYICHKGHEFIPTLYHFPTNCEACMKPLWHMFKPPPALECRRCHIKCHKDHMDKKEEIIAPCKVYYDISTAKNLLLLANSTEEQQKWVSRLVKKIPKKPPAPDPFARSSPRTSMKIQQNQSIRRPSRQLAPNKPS
Chain of Insulin-like growth factor 1 receptor (Homo sapiens) (P08069 31-736 limits assumed): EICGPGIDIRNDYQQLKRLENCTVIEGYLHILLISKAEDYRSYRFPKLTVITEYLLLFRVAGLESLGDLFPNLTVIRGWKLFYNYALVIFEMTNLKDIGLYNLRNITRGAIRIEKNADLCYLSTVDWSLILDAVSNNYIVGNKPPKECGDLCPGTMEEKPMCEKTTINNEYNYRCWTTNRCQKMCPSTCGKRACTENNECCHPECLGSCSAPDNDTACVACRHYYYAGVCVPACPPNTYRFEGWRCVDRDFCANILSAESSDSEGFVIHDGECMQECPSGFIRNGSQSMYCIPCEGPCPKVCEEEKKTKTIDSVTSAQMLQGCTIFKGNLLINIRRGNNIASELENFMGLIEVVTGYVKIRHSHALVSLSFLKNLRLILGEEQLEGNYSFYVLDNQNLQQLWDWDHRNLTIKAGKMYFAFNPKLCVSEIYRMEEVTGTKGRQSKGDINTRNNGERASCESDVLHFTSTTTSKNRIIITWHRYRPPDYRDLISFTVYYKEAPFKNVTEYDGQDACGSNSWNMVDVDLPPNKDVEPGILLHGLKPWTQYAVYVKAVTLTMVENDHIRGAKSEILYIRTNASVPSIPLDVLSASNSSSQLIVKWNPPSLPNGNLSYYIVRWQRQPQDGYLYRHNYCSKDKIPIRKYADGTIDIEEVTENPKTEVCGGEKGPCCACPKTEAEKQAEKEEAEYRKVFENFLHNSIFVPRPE
Chain of Insulin-like growth factor 1 receptor (Homo sapiens) (P08069 741-1367 limits assumed): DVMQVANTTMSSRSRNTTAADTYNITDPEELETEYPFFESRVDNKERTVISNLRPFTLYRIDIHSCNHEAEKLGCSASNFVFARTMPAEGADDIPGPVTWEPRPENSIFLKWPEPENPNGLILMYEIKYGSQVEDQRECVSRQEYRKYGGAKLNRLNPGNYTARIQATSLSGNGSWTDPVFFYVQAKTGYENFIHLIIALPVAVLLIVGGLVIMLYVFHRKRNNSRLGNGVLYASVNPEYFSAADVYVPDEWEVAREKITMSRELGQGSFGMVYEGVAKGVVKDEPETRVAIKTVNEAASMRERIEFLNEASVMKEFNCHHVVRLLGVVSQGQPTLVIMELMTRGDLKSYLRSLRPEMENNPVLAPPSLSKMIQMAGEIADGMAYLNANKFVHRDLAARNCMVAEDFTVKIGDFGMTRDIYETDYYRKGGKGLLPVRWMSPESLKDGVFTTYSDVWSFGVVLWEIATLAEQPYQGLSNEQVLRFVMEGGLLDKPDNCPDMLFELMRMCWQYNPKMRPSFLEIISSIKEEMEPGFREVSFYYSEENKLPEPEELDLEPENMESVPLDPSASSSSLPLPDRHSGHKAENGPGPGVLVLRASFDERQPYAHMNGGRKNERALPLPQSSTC
Chain of Tyrosine-protein kinase CSK (Homo sapiens) (P41240 2-450 limits assumed): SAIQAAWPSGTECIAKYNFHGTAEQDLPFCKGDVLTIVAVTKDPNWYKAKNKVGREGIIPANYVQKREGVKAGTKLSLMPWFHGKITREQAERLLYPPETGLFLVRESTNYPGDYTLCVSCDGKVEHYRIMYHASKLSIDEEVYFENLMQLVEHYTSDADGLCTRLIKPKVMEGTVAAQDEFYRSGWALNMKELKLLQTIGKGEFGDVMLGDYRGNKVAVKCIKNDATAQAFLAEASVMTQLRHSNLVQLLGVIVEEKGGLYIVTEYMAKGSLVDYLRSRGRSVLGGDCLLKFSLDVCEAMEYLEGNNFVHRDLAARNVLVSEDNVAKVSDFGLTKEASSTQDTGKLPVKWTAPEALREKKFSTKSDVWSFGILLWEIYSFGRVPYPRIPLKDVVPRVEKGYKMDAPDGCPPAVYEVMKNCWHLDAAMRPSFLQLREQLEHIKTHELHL
Chain of Serine/threonine-protein kinase pim-1 (Homo sapiens) (P11309 whole entry, looked up): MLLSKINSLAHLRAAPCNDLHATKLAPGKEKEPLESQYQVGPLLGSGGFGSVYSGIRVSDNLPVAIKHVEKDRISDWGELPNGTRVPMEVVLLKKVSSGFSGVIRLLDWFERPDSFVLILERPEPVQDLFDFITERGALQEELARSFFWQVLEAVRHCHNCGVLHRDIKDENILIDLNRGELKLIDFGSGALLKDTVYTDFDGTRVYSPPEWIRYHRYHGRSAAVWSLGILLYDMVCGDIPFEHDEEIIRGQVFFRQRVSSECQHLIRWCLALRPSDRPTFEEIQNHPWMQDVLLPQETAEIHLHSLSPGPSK

For the compound `CC(C)n1cc(-c2n[nH]c3ccnc(OC4CCOCC4)c23)cn1`, the metabolised at 0.5 h in data set [1] was 20%.

As usually defined, the inhibition is the drop in the measured response relative to a control, in per cent. Consider `Cc1n[nH]c2ccnc(NC3CCCCC3)c12`, for which the metabolised at 0.5 h in data set [1] was found to be 13%. For the same compound, the inhibition in [2] stood at 0%; in data set [3] it was 45%; in data set [4] it was 0%; in [5], 0%; in data set [6], 40%; in [7], 88%. The inhibition in data set [8] is 57%; in data set [9], 13%; in [10], 40%; in data set [11] it was 66%; in data set [12] it was 34%; in data set [13] it was 3%. Besides, the inhibition in [14] came out at 63%; in data set [15], 79%; in data set [16], 0%.

Consider `Cc1n[nH]c2ccnc(OC3CCCCC3)c12`, for which, in data set [1], the metabolised at 0.5 h is 37%. Also, the inhibition in data set [2] was 27%; in data set [3] it was 41%; in data set [4] it was 20%; in data set [5], 0%; in [6], 48%; in data set [7] it was 98%. Also, the inhibition amounted to 96% in data set [8]; 4% in data set [9]; 85% in data set [10]; 60% in data set [11]; 53% in data set [12]; 7% in [13]. In addition, the inhibition was found to be 92% in [14], 92% in data set [15] and 47% in [16].

`Cc1n[nH]c2ccnc(Nc3ccccc3F)c12`: the inhibition in [2] is 43%; in data set [3], 54%; in [4] it was 8%; in data set [5], 0%; in data set [6], 69%; in [7], 81%. Moreover, the inhibition in data set [8] stood at 57%; in data set [9], 12%; in data set [10], 44%; in [11], 67%; in data set [12] it was 72%; in data set [13], 11%. Besides, the inhibition in [14] is 50%; in data set [15], 62%; in [16], 23%.

On to `c1cc(-c2n[nH]c3ccnc(OC4CCOCC4)c23)cc(N2CCOCC2)n1`, for which the metabolised at 0.5 h in [1] worked out at 19%.

Take `Cc1n[nH]c2ccnc(Nc3ccc4ncsc4c3)c12`: the results for the inhibition in data set [2], in data set [4] and in data set [13] were 13%, 0% and 10%, respectively.
